Assay results of several laboratories.
Each line is one published result; the experiments were not run side by side.
Fibroblast growth factor 14: Fibroblast growth factor 14 (Homo sapiens, UniProt Q92915)
HTR1A: 5-hydroxytryptamine receptor 1A (HTR1A, Homo sapiens, UniProt P08908)

SMILES | target | test | setting | quantity | result
C#Cc1cc(-c2cc(Nc3nc(N[C@@H](C)c4ccc(F)cn4)ncc3Cl)n[nH]2)ccc1C=O | Serine/threonine-protein kinase TAO2 (TAOK2, Homo sapiens, UniProt Q9UL54) | enzyme activity, inhibitor | 0.2 µM | inhibition | 3.89%
O=c1cc(-c2ccc([N+](=O)[O-])cc2)[nH]c2c(-c3ccc(Cl)cc3)c(Cc3ccccc3)nn12 | Fibroblast growth factor 14 | binding, SPR | – | koff | 0.00101 s⁻¹
C1=C/COCc2cc(ccc2OCCN2CCCC2)Nc2nccc(n2)-c2cccc(c2)COC/1 | Death-associated protein kinase 3 (DAPK3, Homo sapiens, UniProt O43293) | binding | 0.1 µM | remaining binding | 53%
O=C(CN(Cc1ccccc1)S(=O)(=O)c1ccc(F)cc1)Nc1cccc(Cl)c1Cl | Fibroblast growth factor 14 | thermal stability | 25 µM | ΔTm | 1 °C
CCCCC(=O)Nc1ccc(-c2ccc3ncn(CCC)c(=O)c3c2)cn1 | cAMP-dependent protein kinase catalytic subunit beta (PRKACB, Homo sapiens, UniProt P22694) | binding, competition with immobilised ligand | 0.5 µM | remaining binding | 87%
C[C@]1(O)CCCN(c2nc(Nc3ccc(S(=O)(=O)N[C@H]4CC[C@H](CN5CCN(c6ccc(C7CCC(=O)NC7=O)cc6F)CC5)CC4)cc3Cl)ncc2C(F)(F)F)C1 (stereo partly drawn) | Leucine-rich repeat serine/threonine-protein kinase 2 (LRRK2, Homo sapiens, UniProt Q5S007, G2019S) | binding, competition with immobilised ligand | 1 µM | remaining binding | 12%
NC/C(=C\F)COc1cccc(Cn2c(=S)[nH]c(=O)c3[nH]cnc32)c1 | HTR1A | ligand displacement, radioligand | 10 µM | inhibition | < 50%
CCN1/C(=C/C(C)=O)Sc2ccc(F)cc21 | HTR1A | ligand displacement, radioligand | 10 µM | inhibition | 1.73%
CC(=O)Nc1ccc(Oc2ccc3c(c2)C(=O)N(c2cc(C)ccc2C)C3=O)cc1 | Fibroblast growth factor 14 | binding, SPR | – | kon | 69300 M⁻¹ s⁻¹
COc1ccc2oc(-c3ccc4nc(N)oc4c3)c/c(=N\c3ccccc3NC(=O)CCN)c2c1 | Serine/threonine-protein kinase BRSK2 (BRSK2, Homo sapiens, UniProt Q8IWQ3) | binding | 1 µM | remaining binding | 85%
C#Cc1cnc(Nc2ccnc(CO)c2)nc1Nc1ccccc1S(C)(=O)=NC#N (stereo not drawn) | Serine/threonine-protein kinase RIO2 (RIOK2, Homo sapiens, UniProt Q9BVS4) | cell-free assay | 1 µM | remaining signal | 100%
Cc1cccc(NC(=O)Cn2cc(CO)c3ccccc32)c1 | Fibroblast growth factor 14 | binding, SPR | – | kon | 8900 M⁻¹ s⁻¹
